Laboratory results taken from ChEMBL document CHEMBL1141560, “Alpha,beta-cyclic-beta-benzamido hydroxamic acids: novel templates for the design, synthesis, and evaluation of selective inhibitors of TNF-alpha converting enzyme (TACE)” (Bioorg Med Chem Lett, 2008).

Experiments:
Format in all cases: ADME, organism-based
[1] = AUC in rat at […], po; set-up: dose 3.3 mg/kg, route oral; conditions: plasma
[2] = Half life in rat at […], iv; set-up: dose 3.3 mg/kg, route intravenous; conditions: in vivo
[3] = AUC in rat at […], iv; set-up: dose 3.3 mg/kg, route intravenous; conditions: plasma
[4] = Clearance in rat at […], iv; set-up: dose 3.3 mg/kg, route intravenous; conditions: in vivo
[5] = Volume of distribution at steady state in rat at […], iv; set-up: dose 3.3 mg/kg, route intravenous; conditions: in vivo, read-out: Vdss
[6] = Half life in rat at […], po; set-up: dose 3.3 mg/kg, route oral; conditions: in vivo
[7] = Oral bioavailability in rat at […]; conditions: in vivo
[8] = Oral bioavailability in rat; conditions: in vivo
[9] = Half life in rat at 5.0 mg/kg, iv; set-up: dose 5 mg/kg, route intravenous; conditions: in vivo
Procedure, shortened: (§1)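 Rats given 5.0 mg/kg IV or PO by n-in-1 cassette dosing; three animals per dosing group, parameters reported as the group average.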

[10] = AUC in rat at 5.0 mg/kg, iv; set-up: dose 5 mg/kg, route intravenous; conditions: plasma; procedure, shortened: as §1
[11] = AUC in rat at 5.0 mg/kg, po; set-up: dose 5 mg/kg, route oral; conditions: plasma; procedure, shortened: as §1
[12] = Volume of distribution at steady state in rat at 5.0 mg/kg, iv; set-up: dose 5 mg/kg, route intravenous; conditions: in vivo, read-out: Vdss; procedure, shortened: as §1
[13] = Oral bioavailability in rat at 5.0 mg/kg; conditions: in vivo; procedure, shortened: as §1
[14] = Half life in rat at 5.0 mg/kg, po; set-up: dose 5 mg/kg, route oral; conditions: in vivo; procedure, shortened: as §1
[15] = Clearance in rat at 5.0 mg/kg, iv; set-up: dose 5 mg/kg, route intravenous; conditions: in vivo; procedure, shortened: as §1

C#CCN1C[C@H](C(=O)NO)[C@H](NC(=O)c2ccc(OCc3cc(C)nc4ccccc34)cc2)C1
AUC [1]: 0.567 µM·h | half-life [2]: 2.9 h | AUC [3]: 2.23 µM·h | clearance [4]: 55 mL/min/kg | Vd [5]: 1.7 L/kg | half-life [6]: 3.1 h | bioavailability [7]: 25%

Cc1cc(COc2ccc(C(=O)N[C@@H]3CN(S(C)(=O)=O)C[C@@H]3C(=O)NO)cc2)c2ccccc2n1
bioavailability [8]: 3%

Cc1cc(COc2ccc(C(=O)N[C@@H]3COC[C@@H]3C(=O)NO)cc2)c2ccccc2n1
half-life [9]: 2.1 h | AUC [10]: 4.06 µM·h | AUC [11]: 0.846 µM·h | Vd [12]: 0.8 L/kg | bioavailability [13]: 21% | half-life [14]: 2.9 h | clearance [15]: 38.3 mL/min/kg
